Laboratory results published in ChEMBL document CHEMBL1125715, “Novel 5-HT3 antagonists. Indole oxadiazoles” (J Med Chem, 1991).

Experiments:
[1] = biological target: T1, Serotonin 3 (5-HT3) receptor (Rattus norvegicus, UniProt P35563+Q9JJ16); assay: Compound was evaluated for the displacement of [3H]-Q-ICS 205-930 binding to 5-hydroxytryptamine 3 receptor in rat brain membranes; format: cell membranes
T1 sequence (P35563 whole entry): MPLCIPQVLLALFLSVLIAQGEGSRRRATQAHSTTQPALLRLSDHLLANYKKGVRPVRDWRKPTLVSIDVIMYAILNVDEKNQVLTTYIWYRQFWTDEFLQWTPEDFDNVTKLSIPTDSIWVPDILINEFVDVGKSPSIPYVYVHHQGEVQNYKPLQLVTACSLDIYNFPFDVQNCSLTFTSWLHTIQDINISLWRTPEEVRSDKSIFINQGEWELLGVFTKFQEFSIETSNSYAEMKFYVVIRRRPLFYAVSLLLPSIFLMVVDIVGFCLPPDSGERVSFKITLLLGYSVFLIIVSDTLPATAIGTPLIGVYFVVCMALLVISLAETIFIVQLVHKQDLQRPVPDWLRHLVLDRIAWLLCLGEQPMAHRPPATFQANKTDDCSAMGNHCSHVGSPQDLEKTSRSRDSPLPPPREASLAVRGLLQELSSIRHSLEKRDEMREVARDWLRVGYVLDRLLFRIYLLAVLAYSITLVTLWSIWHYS
T1 sequence (Q9JJ16 whole entry): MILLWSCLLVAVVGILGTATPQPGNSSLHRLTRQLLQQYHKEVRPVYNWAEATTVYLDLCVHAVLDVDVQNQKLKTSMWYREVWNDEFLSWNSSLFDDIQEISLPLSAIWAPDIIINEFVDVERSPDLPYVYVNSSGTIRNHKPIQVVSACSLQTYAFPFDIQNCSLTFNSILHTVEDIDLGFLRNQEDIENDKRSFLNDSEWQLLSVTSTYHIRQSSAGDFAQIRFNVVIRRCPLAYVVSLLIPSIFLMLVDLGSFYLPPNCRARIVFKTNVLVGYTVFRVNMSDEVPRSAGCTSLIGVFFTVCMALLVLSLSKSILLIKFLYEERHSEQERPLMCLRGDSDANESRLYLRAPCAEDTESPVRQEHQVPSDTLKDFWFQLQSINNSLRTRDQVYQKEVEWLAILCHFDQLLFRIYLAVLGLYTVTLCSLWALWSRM
How it was run: (§1)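 Rat cortical membranes from male Sprague-Dawley rats (250-300 g): sucrose homogenization, differential centrifugation, washed in 2.5 mM Hepes, made fresh on the day. About 400 µg protein incubated on ice (4 °C, 15 min) with 0.5-0.7 nM [3H]Q-ICS 205-930 in 10 mM Hepes pH 7.1 containing pargyline and ascorbate. Nonspecific binding defined with 10 µM MDL 72222.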

[2] = biological target: T1, Serotonin 3 (5-HT3) receptor; assay: Displacement of [3H]-Q-ICS 205-930 binding to 5-hydroxytryptamine 3 receptor recognition sites in rat brain membranes.; format: cell membranes; how it was run: as §1
[3] = pKa value of the compound.; format: physicochemical
[4] = pKa value of the compound; format: physicochemical

Structure (SMILES)	IC50 [2] [nM]	further results
Cc1[nH]c2ccc(O)cc2c1CCN	–	IC50 [1]: 646 nM
Cn1cc(-c2noc(C34CCN(CC3)CC4)n2)c2ccccc21	4.27	–
Oc1ccccc1-c1noc(C2CN3CCC2CC3)n1 (centres undefined)	41.7	–
CN1CCC(c2nc(-c3cn(C)c4ccccc34)no2)CC1	13.2	–
Cn1cc(-c2noc(C3CC[N+](C)(C)CC3)n2)c2ccccc21	35.5	–
Cc1ccc2c(c1)c(-c1noc(C3CN4CCC3CC4)n1)cn2C (centres undefined)	331	–
Cn1cc(-c2noc(CCN)n2)c2ccccc21	67.6	–
c1ccc2[nH]c(-c3noc(C4CN5CCC4CC5)n3)cc2c1 (centres undefined)	692	–
Cn1cc(-c2noc(C3CCC[N+](C)(C)C3)n2)c2ccccc21 (centres undefined)	34.7	–
c1ccc2c(-c3noc(C4CN5CCC4CC5)n3)cccc2c1 (centres undefined)	63.1	–
CNCc1nc(-c2cn(C)c3ccccc23)no1	1000	pKa [3]: 6.5
CN(C)Cc1nc(-c2cn(C)c3ccccc23)no1	166	pKa [3]: 5.6
Cn1cc(-c2noc(C3CN4CCC3CC4)n2)c2cc(F)ccc21 (centres undefined)	45.7	–
Cn1cc(-c2noc(C3CN4CCC3CC4)n2)c2ccccc21 (centres undefined)	1.38	–
C=CCn1cc(-c2noc(C3CN4CCC3CC4)n2)c2ccccc21 (centres undefined)	21.9	–
CN(C)CCCc1nc(-c2cn(C)c3ccccc23)no1	191	–
Cc1cccc2c(-c3noc(C4CN5CCC4CC5)n3)cn(C)c12 (centres undefined)	95.5	–
c1ccc2c(-c3noc(C4CN5CCC4CC5)n3)[nH]nc2c1 (centres undefined)	17.8	–
Cn1cc(-c2nc(C3CN4CCC3CC4)no2)c2ccccc21 (centres undefined)	29.5	–
CN1CCC=C(c2csc(-c3cn(C)c4ccccc34)n2)C1	5890	–
Cn1c(-c2noc(C3CN4CCC3CC4)n2)cc2ccccc21 (centres undefined)	676	–
Cn1cc(-c2noc(C[N+](C)(C)C)n2)c2ccccc21	0.708	–
Cn1cc(-c2noc(CN)n2)c2ccccc21	282	pKa [3]: 6.4
Cn1cc(-c2noc(C3=CCCNC3)n2)c2ccccc21	468	pKa [3]: 7.9
CN1C2CCC1CC(c1nc(-c3cn(C)c4ccccc34)no1)C2 (centres undefined)	191	–
Cn1cc(-c2noc(CCN3CCCCC3)n2)c2ccccc21	372	–

Structure (SMILES)	IC50 [2] [nM]	further results
Cn1cc(-c2noc(C3CC4CCN3CC4)n2)c2ccccc21 (centres undefined)	129	–
CN1CCCC(c2nc(-c3cn(C)c4ccccc34)no2)C1 (centres undefined)	12.9	–
c1ccc2ncc(-c3noc(C4CN5CCC4CC5)n3)cc2c1 (centres undefined)	1510	–
Oc1ccc(-c2noc(C3CN4CCC3CC4)n2)cc1 (centres undefined)	148	–
c1ccc2cc(-c3noc(C4CN5CCC4CC5)n3)ccc2c1 (centres undefined)	1480	–
Cn1cc(-c2noc(CC3CN4CCC3CC4)n2)c2ccccc21 (centres undefined)	55	–
c1ccc(-c2noc(C3CN4CCC3CC4)n2)cc1 (centres undefined)	200	–
CN1CC=C(c2nnc(-c3cn(C)c4ccccc34)o2)CC1	501	–
CNCCc1nc(-c2cn(C)c3ccccc23)no1	85.1	pKa [3]: 8.8
COc1cccc(-c2noc(C3CN4CCC3CC4)n2)c1 (centres undefined)	12.6	–
c1cncc(-c2noc(C3CN4CCC3CC4)n2)c1 (centres undefined)	2950	–
c1ccc2c(-c3noc(C4CN5CCC4CC5)n3)c[nH]c2c1 (centres undefined)	2.69	–
COc1ccccc1-c1noc(C2CN3CCC2CC3)n1 (centres undefined)	155	–
COc1ccc(-c2noc(C3CN4CCC3CC4)n2)cc1 (centres undefined)	1580	–
CN(C)CCc1nc(-c2cn(C)c3ccccc23)no1	13.8	pKa [3]: 7.7
CN1CCC=C(c2nc(-c3cn(C)c4ccccc34)no2)C1	209	pKa [4]: 7.2
Oc1cccc(-c2noc(C3CN4CCC3CC4)n2)c1 (centres undefined)	81.3	–
Cn1cc(-c2noc(C3CC4CCC3NC4)n2)c2ccccc21 (stereo in doubt; 12s)	89.1	–
Cn1cc(-c2noc(C3CC4CCC3NC4)n2)c2ccccc21 (stereo in doubt; 12t)	13.2	–
Cn1cc(-c2noc(C3CN4CCC3C4)n2)c2ccccc21 (stereo in doubt; 12u)	7.59	–
Cn1cc(-c2noc(C3CN4CCC3C4)n2)c2ccccc21 (stereo in doubt; 12v)	1.05	–
CN1CC2CCC1C(c1nc(-c3cn(C)c4ccccc34)no1)C2 (stereo in doubt; 12y)	224	–
CN1CC2CCC1C(c1nc(-c3cn(C)c4ccccc34)no1)C2 (stereo in doubt; 12z)	85.1	–
Cn1cc(-c2nsc(C3CC4CCN3C4)n2)c2ccccc21 (stereo in doubt; 26)	14.1	–
Cn1cc(-c2nsc(C3CC4CCN3C4)n2)c2ccccc21 (stereo in doubt; 27)	20.4	–
CN1[C@@H]2CC[C@H]1C[C@@H](OC(=O)c1cc(Cl)cc(Cl)c1)C2 [BEMESETRON]	–	IC50 [1]: 21.9 nM
